# Results reported in ChEMBL document CHEMBL2086264.
# The source made the active and inactive calls. No cut-off for these calls is given here.
# Key:
# Bacillus anthracis [1] = test: Inhibition of DNA synthesis in Bacillus anthracis sterne assessed as Inhibition of [3H]thymidine incorporation into DNA incubated for 15 mins prior to [3H]thymidine addition measured after 30 mins by scintillation counting; type: functional, organism-based
# Bacillus subtilis = test: Antibacterial activity against Bacillus subtilis ATCC 23857 after overnight incubation by microbroth dilution assay; type: functional
# Procedure, shortened: (§1)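 CLSI M7A7 microbroth dilution in Mueller-Hinton broth; S. pneumoniae broth given 5% lysed horse blood. DMSO stocks of 10 mg/mL; twofold dilutions to final 200–0.0125 µg/mL. Mid-log inoculum (OD600 0.5) diluted to final OD600 0.0005 (~10^5 CFU/mL). Overnight at 37°C; MIC is the lowest concentration inhibiting 90% of visible growth.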
# [2] = Inhibition of Staphylococcus aureus PlsY expressed in Escherichia coli FB23281 using [U-14C]glycerol-PO4 as substrate after 20 mins by scintillation counting
# Procedure, shortened: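 Membranes from E. coli FB23281 (ΔplsY) expressing S. aureus PlsY (SA1187), 4 µg per reaction. pH 7.4 buffer of 100 mM Tris–HCl, 150 mM NaCl, 1 mg/mL BSA and 5 mM Na3VO4, with 100 µM [U-14C]glycerol-PO4. Started with 16:0-PO4 (final 100 µM), 20 min at 37°C. Spotted on filter discs, washed in graded ice-cold TCA, scintillation counted.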
# Staphylococcus aureus = test: Antibacterial activity against Staphylococcus aureus ATCC 29213 after overnight incubation by microbroth dilution assay; type: functional; procedure, shortened: as §1
# Bacillus anthracis [3] = test: Antibacterial activity against Bacillus anthracis after overnight incubation by microbroth dilution assay; type: functional
# Streptococcus pneumoniae = test: Antibacterial activity against Streptococcus pneumoniae R6 after overnight incubation by microbroth dilution assay; type: functional; procedure, shortened: as §1
# Bacillus anthracis [4] = test: Inhibition of protein synthesis in Bacillus anthracis sterne assessed as Inhibition of [3H]amino acid incorporation into protein incubated for 15 mins prior to [3H]amino acid addition measured after 30 mins by scintillation counting; type: functional, organism-based
# Enterococcus faecalis = test: Antibacterial activity against Enterococcus faecalis ATCC 33186 after overnight incubation by microbroth dilution assay; type: functional
# Procedure, shortened: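 CLSI microbroth dilution in Mueller-Hinton broth; compounds dissolved in DMSO, twofold serial dilutions giving final 200–0.0125 µg/mL. Inoculum from single colony grown at 37°C to mid-log (OD600 0.5), diluted to final OD600 0.0005 (~10^5 CFU/mL). Incubated overnight at 37°C; MIC = lowest concentration inhibiting 90% of visible growth.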
# Bacillus anthracis [5] = test: Inhibition of RNA synthesis in Bacillus anthracis sterne assessed as Inhibition of [3H]uracil incorporation into RNA incubated for 15 mins prior to [3H]uracil addition measured after 30 mins by scintillation counting; type: functional, organism-based
SMILES,inhibition (Bacillus anthracis [1]),MIC90 (Bacillus subtilis),IC50 [2],MIC90 (Staphylococcus aureus),MIC90 (Bacillus anthracis [3]),MIC90 (Streptococcus pneumoniae),inhibition (Bacillus anthracis [4]),MIC90 (Enterococcus faecalis),inhibition (Bacillus anthracis [5])
O=C(CCCCCc1ccccc1)NS(=O)(=O)Oc1ccccc1,Active,> 200 µg/mL,100 µM,100 µg/mL,100 µg/mL,50 µg/mL,Active,50 µg/mL,Active
CCCCCCCCCCCCCCCC(=O)NS(=O)(=O)Oc1ccc(Cl)c(Cl)c1,Active,100 µg/mL,9 µM,> 200 µg/mL,12.5 µg/mL,> 200 µg/mL,Active,100 µg/mL,Active
CCCCCCCCCCCCCCCC(=O)NS(=O)(=O)Oc1ccc(-c2ccc([N+](=O)[O-])cc2)cc1,Active,> 200 µg/mL,11 µM,100 µg/mL,1.56 µg/mL,0.78 µg/mL,Active,> 200 µg/mL,Active
CCCCCCCCCCCCCCCC(=O)NS(=O)(=O)OC1CCOC1 (stereo not drawn),Active,> 200 µg/mL,45 µM,25 µg/mL,1.56 µg/mL,> 200 µg/mL,Active,> 200 µg/mL,Active
CCCCCCCCCCCCCCCC(=O)NS(=O)(=O)Oc1ccc(C)cc1,Active,200 µg/mL,12 µM,> 200 µg/mL,6.25 µg/mL,> 200 µg/mL,Active,200 µg/mL,Active
CCCCCCCCCCCCCCCC(=O)NS(=O)(=O)Oc1ccc(C(=O)OCC)cc1,Active,> 200 µg/mL,10 µM,6.25 µg/mL,3.13 µg/mL,1.56 µg/mL,Active,> 200 µg/mL,Active
CCCCCCCCCCCCCCCC(=O)NS(=O)(=O)Oc1ccc(Cl)cc1,Active,> 200 µg/mL,6 µM,> 200 µg/mL,6.25 µg/mL,100 µg/mL,Active,> 200 µg/mL,Active
CCCCCCCCCCCCCCCC(=O)NS(=O)(=O)OC1CCOCC1,Active,> 200 µg/mL,30 µM,> 200 µg/mL,3.13 µg/mL,> 200 µg/mL,Active,> 200 µg/mL,Active
CCCCCCCCCCCCCCCC(=O)NS(=O)(=O)OC1CCCC1 [CYCLOPENTYL PALMITOYLSULFAMATE],Active,> 200 µg/mL,> 100 µM,> 200 µg/mL,> 100 µg/mL,> 200 µg/mL,Active,> 200 µg/mL,Active
CCCCCCCCCCCCCCCC(=O)NS(=O)(=O)Oc1ccc(CCN)cc1,Active,> 200 µg/mL,> 100 µM,> 200 µg/mL,> 100 µg/mL,> 200 µg/mL,Active,> 200 µg/mL,Active
CCCCCCCCCCCCCCCC(=O)NS(=O)(=O)OC [METHYL PALMITOYLSULFAMATE],Active,> 200 µg/mL,80 µM,> 200 µg/mL,> 100 µg/mL,> 200 µg/mL,Active,> 200 µg/mL,Active
CCCCCCCCCCCCCCCC(=O)NS(=O)(=O)Oc1ccc(CCNC(=O)OC(C)(C)C)cc1,Active,> 200 µg/mL,22 µM,> 200 µg/mL,1.56 µg/mL,3.13 µg/mL,Active,> 200 µg/mL,Active
CCCCCCCCCCCCCCCC(=O)NS(=O)(=O)Oc1ccc2c(OS(N)(=O)=O)coc2c1,Active,100 µg/mL,41 µM,25 µg/mL,3.13 µg/mL,3.13 µg/mL,Active,100 µg/mL,Active
O=C(CCCCCCc1ccccc1)NS(=O)(=O)Oc1ccccc1,Active,> 200 µg/mL,76 µM,50 µg/mL,12.5 µg/mL,50 µg/mL,Active,100 µg/mL,Active
CCCCCCCCCCCCCCCC(=O)NS(=O)(=O)Oc1ccc2ncccc2c1,Active,200 µg/mL,9 µM,> 200 µg/mL,3.13 µg/mL,1.56 µg/mL,Active,200 µg/mL,Active
CCCCCCCCCCCCCCCC(=O)NS(=O)(=O)Oc1ccc(OC)cc1,Active,3.12 µg/mL,8 µM,12.5 µg/mL,3.13 µg/mL,12.5 µg/mL,Active,3.12 µg/mL,Active
CCCCCCCCCCCCCCCC(=O)NS(=O)(=O)Oc1ccc(CC(=O)OC)cc1,Active,> 200 µg/mL,11 µM,25 µg/mL,3.13 µg/mL,0.78 µg/mL,Active,> 200 µg/mL,Active
CCCCCCCCCCCCCC(=O)NS(=O)(=O)Oc1ccc(OC)cc1,Active,> 200 µg/mL,6 µM,> 200 µg/mL,0.78 µg/mL,> 200 µg/mL,Active,6.25 µg/mL,Active
O=C(/C=C/c1ccc(-c2ccccc2)cc1)NS(=O)(=O)Oc1ccccc1,Active,> 200 µg/mL,> 100 µM,25 µg/mL,100 µg/mL,100 µg/mL,Active,50 µg/mL,Active
O=C(CCCCCCCCCCc1ccccc1)NS(=O)(=O)Oc1ccccc1,Active,100 µg/mL,8 µM,6.25 µg/mL,3.13 µg/mL,200 µg/mL,Active,12.5 µg/mL,Active
CCCCCCCCCCCCCCCC(=O)NS(=O)(=O)Oc1cccc(Cl)c1,Active,100 µg/mL,14 µM,> 200 µg/mL,3.13 µg/mL,> 200 µg/mL,Active,100 µg/mL,Active
CCCCCCCCCCCCCCCC(=O)NS(=O)(=O)Oc1ccccc1 [PHENYL PALMITOYLSULFAMATE],Active,50 µg/mL,8 µM,> 200 µg/mL,3.13 µg/mL,> 200 µg/mL,Active,50 µg/mL,Active
C=CCCCCCCCCC(=O)NS(=O)(=O)Oc1ccc(OC)cc1,Active,6.25 µg/mL,27 µM,12.5 µg/mL,12.5 µg/mL,200 µg/mL,Active,1.6 µg/mL,Active
CCCCCCCCCCCCCCCC(=O)NS(=O)(=O)OC1CCNCC1,Active,> 200 µg/mL,> 100 µM,> 200 µg/mL,> 100 µg/mL,> 200 µg/mL,Active,> 200 µg/mL,Active
CCCCCCCCCCCCCCCC(=O)NS(=O)(=O)OC1CCN(C(=O)OC(C)(C)C)CC1,Active,> 200 µg/mL,15 µM,> 200 µg/mL,3.13 µg/mL,> 200 µg/mL,Active,> 200 µg/mL,Active
CCCCCCCCCCCCCCCC(=O)NS(=O)(=O)Oc1ccc2c(c1)OCO2,Active,> 200 µg/mL,12 µM,100 µg/mL,> 100 µg/mL,3.13 µg/mL,Active,> 200 µg/mL,Active
CCCCCCCCCCCCCCCC(=O)NS(=O)(=O)OC1CCCCC1 [CYCLOHEXYL PALMITOYLSULFAMATE],Active,> 200 µg/mL,5 µM,> 200 µg/mL,6.25 µg/mL,100 µg/mL,Active,> 200 µg/mL,Active
